Compound activity as filed in PubChem.
Diaph act CS = compounds boosting diaphorase resazurin reduction – biochemical, uHTS, resorufin fluorescence, counter-screen for diaphorase-coupled primary assays, primary screen. Diaphorase/resazurin coupled assay, 16 min; hits give high values; 1 = vehicle wells, 0 = NADH-free wells. activation factor at 20 µM. hit rate 0.005% among 190,000;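 active means diaphorase activity raised at least twofold by the compound at 20 µM; inactive means activation factor below 2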
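Material: Purified diaphorase enzyme from Clostridium kluyveri | Buffer or medium: 50 mM HEPES pH 7.4 with 4.542 mM MgCl2, 0.005% Tween 20 | Times: 16 min enzyme reaction, ambient temperature | Signal: Red resorufin fluorescence at 544/590 nm excitation/emission | Measure: Increased resorufin signal from activators or reducing compounds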
PMI act hi M6P = human PMI activators, high substrate, primary screen, biochemical, fluorescence intensity, near-saturating mannose 6-phosphate. AID 1216, 2008. Mannose-6-phosphate isomerase (Homo sapiens), P34949. activation factor at 20 µM. hit rate 0.34% among 190,000. coupled PMI enzyme assay, resazurin fluorescence, 20 min; hits give high values; 1 = untreated enzyme, 0 = substrate-free blank;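 active means activation factor of 2 or more at 20 µM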
Target sequence (P34949 whole entry, looked up): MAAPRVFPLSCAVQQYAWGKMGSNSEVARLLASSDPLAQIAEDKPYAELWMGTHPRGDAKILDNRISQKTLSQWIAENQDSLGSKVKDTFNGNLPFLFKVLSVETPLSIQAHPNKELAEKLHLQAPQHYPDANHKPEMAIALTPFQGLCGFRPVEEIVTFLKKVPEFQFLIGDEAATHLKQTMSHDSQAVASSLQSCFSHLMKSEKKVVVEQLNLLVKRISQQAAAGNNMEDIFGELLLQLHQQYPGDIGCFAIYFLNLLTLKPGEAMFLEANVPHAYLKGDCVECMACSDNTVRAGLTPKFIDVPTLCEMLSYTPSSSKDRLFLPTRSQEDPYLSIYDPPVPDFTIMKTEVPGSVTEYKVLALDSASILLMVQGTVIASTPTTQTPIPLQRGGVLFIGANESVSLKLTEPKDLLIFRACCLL
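Test system: human phosphomannose isomerase with PGI, G6PDH, diaphorase coupling enzymes; Amount: PMI at 15 ng/mL final; Reagent: Mannose-6-phosphate 1.0 mM (near-saturating) plus 0.22 mM NADP+; Timing: 20 min, room temperature; Technique: resorufin fluorescence at Ex 544/Em 590 nm; Dosing: 20 µM single dose.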
Lmaj promast = Leishmania major promastigote growth inhibition, primary screen | hit rate 9% among 200,000 | Leishmania major promastigotes, resazurin fluorescence viability | inhibition, % at 10 µM; in the data active means inhibition above about 50%;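 further: promastigotes grown with compound for 44 hours at 28 °C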
PMI activator = activators of human PMI, primary screen, biochemical, fluorescence intensity, near-Km mannose 6-phosphate. hit rate 0.005% among 190,000. Mannose-6-phosphate isomerase (Homo sapiens), P34949. purified human PMI, coupled resazurin fluorescence, 20 min; hits give high values; 1 = vehicle control, 0 substrate-free wells. activation factor at 20 µM. AID 1214, 2008;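 active means activation factor of 2 or more at 20 µM, relative to plate controls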
WT yeast gro inh = growth inhibition of WT strain, primary screen, mitochondrial fusion inhibitor project, WT and mutant strains, chemical genetic; mitochondrial fusion phenotypic screen; inhibition, % at 10 µM; hit rate 2.1% among 190,000; in the data active means inhibition above about 58%; tested in S. cerevisiae
The depositor's hits bear a star; x = not tested or not shown. The list is not random: actives were taken first. Their share in the collection is about 10%.

SMILES | Diaph act CS | PMI act hi M6P | Lmaj promast | PMI activator | WT yeast gro inh
COc1cccc(CN2CCN(C3CCN(c4cccc(C)c4C)CC3)CC2CCO)c1 (stereo not given) | 1 | 0.8 | 92.0* | 0.8 | 4.2
COc1cc(OC)cc(C(=O)Nc2ccc(CN3CCCCC3)cc2)c1 | 1 | 1.1 | 10.2 | 1.1 | 7.8
COCCNCCCCOc1ccc(C)cc1[N+](=O)[O-] | 0.9 | 1 | 74.2* | 0.8 | 3.5
CN1/C(=C\C(=O)c2ccco2)C(C)(C)c2ccccc21 | 0.9 | 0.7 | 82.8* | 0.7 | 0.2
CN(C)c1cc(N/N=C\c2ccccc2)nc(N(C)C)n1 | 0.5 | 0.4 | 46.8 | 0.4 | 58.7*
O=C(N1CCOCC1)N1CCN(CC(O)COc2ccc3ccccc3c2)CC1 (stereo not given) | 1 | 1 | -0.1 | 1 | 8.6
Cc1nc2ccc(NC(=O)c3nn(CC(C)C)c(=O)c4ccccc34)cc2s1 | 0.8 | 1 | 4.5 | 1 | 63.9*
CC(C)c1cccc(C(C)C)c1NC(=O)CNCc1ccccc1F | 1 | 1.2 | 59.9* | 1 | 6.6
CC/C(=C\C(=O)c1cccnc1)Nc1ccc(C)c(C)c1 | 0.8 | 1.1 | 19.8 | 0.7 | 44.5
Cc1ccc(C)c(-n2c3nc(=O)[nH]c(=O)c-3cc3cc([N+](=O)[O-])ccc32)c1 | 0.3 | 0.5 | 97.2* | 0.6 | -14.6
CCN(CC)CCNC(=O)Cc1c(C(=O)O)n(CC)c2ccccc12 | 0.9 | 0.9 | -7.9 | 0.9 | -12.7
CC(=O)Nc1ccc(-c2csc(Nc3cc(C)ccn3)n2)cc1 | 0.9 | 1 | 59.9* | 1 | 37.9
O=C(O)Cn1c(CC(=O)N2CCCC2)nc2ccccc21 | 0.9 | 1 | -6.2 | 0.9 | 63.4*
C=CCn1c(SCC(=O)Nc2ccc(C(=O)OCC)cc2)nnc1-c1sc(N)nc1C | 1 | 1 | 57.7* | 1 | -5.3
Cn1c(CC(=O)Nc2ccccc2C(F)(F)F)c(Sc2ccccc2)c2ccccc21 | 1 | 1 | 0.2 | 0.9 | -11.5
COc1ccc(O)c(C(=O)CC(=O)c2ccc(F)cc2)c1 | 0.9 | 1.1 | 52.5* | 1 | -2.6
O=C1C(=O)N(CC2CCCO2)C(c2ccccc2[N+](=O)[O-])/C1=C(/O)c1ccccc1 (stereo not given) | 0.9 | 0.9 | -3.9 | 1.2 | -16.1
COc1ccccc1OCCCCNCCO | 0.9 | 1 | -1.3 | 0.9 | 13.5
O=[N+]([O-])c1ccccc1CNC1CCCCCC1 | 0.8 | 0.9 | 83.2* | 0.9 | 5.2
CCCOC(=O)c1cccc(Nc2nc(-c3cccnc3)nc3ccccc23)c1 | 1 | 1.1 | 55.5* | 1 | 12.0
O=C(C1=C(O)/C(=C/c2ccc(O)cc2)CCC1)C(F)(F)F | 0.8 | 1.3 | 56.0* | 1.2 | 67.1*
Cn1[nH]c(C(F)(F)F)cc1=O | 0.9 | 1.1 | -5.2 | 1.2 | 4.8
O=C(COC(=O)C1CC1)Nc1ccc2c(c1)OCO2 | 0.9 | 1.1 | -0.5 | 1.1 | 12.2
c1ccc(-c2nc(N3CCCCC3)nc3ccccc23)cc1 | 0.9 | 1 | 3.4 | 1 | 68.4*
O=C(NNc1cccc(Cl)n1)c1cccnc1Cl | 1 | 1 | -5.8 | 1.1 | -20.6
SMILES | Diaph act CS | PMI act hi M6P | Lmaj promast | PMI activator | WT yeast gro inh
Cc1cc(C)nc(/N=C(\N)Nc2ccccc2-c2ccccc2)n1 | 0.9 | 1 | 95.5* | 1 | 0.0
CCCCn1c(N)c(S(=O)(=O)c2ccc(C)cc2)c2nc3ccccc3nc21 | 0.8 | 0.8 | 56.3* | 0.8 | -10.4
O=C(Nc1ccccc1)Nc1ccc(S(=O)(=O)N2CCCCC2)cc1 | 0.8 | 0.9 | 82.5* | 0.9 | 25.8
Cc1nc(NCc2cccnc2)c2c3c(sc2n1)CCCC3 | 0.9 | 0.9 | 2.4 | 0.9 | -6.5
Cc1ccnc(NS(=O)(=O)c2ccc(NC(=O)c3ccc(S(=O)(=O)N4CCCC4)cc3)cc2)n1 | 1 | 1.1 | -6.6 | 1.3 | -1.4
Cc1cc(C(=O)CSc2nc(N)cc(N)n2)c(C)n1-c1cccc(F)c1 | 0.8 | 1 | 76.9* | 0.9 | 3.1
CCC(C)(C)NC(=O)C(c1ccc(OC)cc1)N(Cc1cccs1)C(=O)CCC(=O)Nc1cc(C)on1 (stereo not given) | 0.9 | 1 | 97.4* | 1.1 | -4.3
CCCCCOc1ccc2oc(=O)c3c(c2c1)CCCN3C(=O)CN1CCCC(C(=O)OCC)C1 (stereo not given) | 0.9 | 1 | 18.6 | 1 | 80.4*
O=C(Cc1ccc(Br)cc1)Nc1ccccc1Cl | 1 | 1.1 | -6.6 | 1.1 | -3.5
CCCCNCCOCCOc1ccc(Cl)cc1Br | 0.9 | 1.1 | 99.6* | 1.1 | 49.0
COc1ccc(CCN2C(=O)c3[nH]nc(-c4ccccc4O)c3C2c2cccc(Cl)c2)cc1 (stereo not given) | 0.8 | 0.8 | 100.5* | 0.7 | -8.5
COC(=O)c1sc(NC(=O)CCCn2nc([N+](=O)[O-])cc2C)c(C(=O)OC)c1C | 1 | 1 | 49.1 | 1 | -0.2
O=Cc1cccn1-c1nccc(-c2ccco2)n1 | 1 | 1 | 6.1 | 1 | -1.0
COc1ccc(CCNC(=O)/C(C#N)=C/c2cccc(OCc3ccccc3)c2)cc1OC | 0.8 | 0.9 | 99.8* | 0.9 | 31.5
CC(C)Cn1c(/C=N/Nc2nc3ccccc3[nH]2)nc2ccccc21 | 0.9 | 1.2 | 100.3* | 1 | 59.6*
c1ccc2c(N3CCCCC3)nc(N3CCCC3)nc2c1 | 0.9 | 1 | 99.2* | 0.9 | 29.2
COc1ccccc1-c1csc(NC(=O)c2ccc(N3C(=O)CCC3=O)cc2)n1 | 0.9 | 1 | -3.5 | 1 | -1.1
OCc1cc(-c2ccc(Cl)c(Cl)c2)on1 | 1 | 0.9 | -1.8 | 0.9 | 9.3
CN(c1cccc(NC(=O)CSc2ccc(Cl)cc2)c1)S(C)(=O)=O | 0.9 | 0.9 | 74.2* | 1 | -6.3
CCCC(c1nnnn1CCOC)N1CCN(c2nc3ccccc3s2)CC1 (stereo not given) | 0.9 | 1 | 6.5 | 1.1 | 7.1
COc1ccc(NC(=O)Nc2ccc(CC(=O)O)cc2)cc1 | 0.9 | 1 | -5.5 | 1 | 2.5
COC(=O)CNC(c1ccccc1)c1cc(C)ccc1NC(=O)c1cccc(Cl)c1 (stereo not given) | 0.9 | 0.9 | 15.5 | 0.9 | 70.7*
CCN(CC)c1ccc(NC(=O)/C=C/c2cc(Br)ccc2OC)cc1 | 1 | 1.1 | 9.3 | 0.9 | 24.0
CCSC1=NC(C)(C)C=C(/C=C/c2ccc(Cl)cc2Cl)N1 | 1 | 1.1 | 100.1* | 1.1 | 59.9*
